Assay results as given in ChEMBL document CHEMBL1781959, “Synthesis and in vitro antitumor activity of substituted quinazoline and quinoxaline derivatives: search for anticancer agent” (Eur J Med Chem, 2011).

Experiments:
HCT-15 = assay: Growth inhibition of human HCT15 cells after 48 hrs by SRB assay; format: functional; details: HCT-15, 48 h
Outline: (§1)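 NCI 60-panel five-dose assay at 0.01, 0.1, 1, 10 and 100 μM. Cells in RPMI 1640 with 5% FBS and 2 mM L-glutamine, preincubated 24 h, with time-zero plates TCA-fixed. Drug exposure 48 h at 37 °C. Read by SRB staining at 515 nm. GI50 is the concentration where [(Ti−Tz)/(C−Tz)]×100 = 50, taken from log concentration versus % growth curves.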

LOX IMVI [1] = assay: Growth inhibition of human LOXIMVI cells after 48 hrs by SRB assay; format: functional; outline: as §1
U-251 = assay: Anticancer activity against human U251 cells assessed as cell growth promotion at 10^-5 M after 48 hrs by SRB assay relative to control; format: functional
SK-MEL-2 [2] = assay: Growth inhibition of human SK-MEL-2 cells after 48 hrs by SRB assay; format: functional; details: SK-MEL-2, 48 h
Outline: (§2)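 NCI-60 panel cells grown in RPMI 1640 with 5% FBS and 2 mM L-glutamine, then seeded at 5000–40,000 cells/well by doubling time and preincubated for 24 h. Compound in DMSO was tested either at 10^-5 M alone or at 0.01–100 μM in five doses, for 48 h at 37 °C. Cells were fixed with cold TCA (10% final), stained with SRB, and read at 515 nm. GI50 was taken from % growth relative to time-zero and control wells.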

OVCAR-4 = assay: Anticancer activity against human OVCAR4 cells assessed as cell growth promotion at 10^-5 M after 48 hrs by SRB assay relative to control; format: functional
T47D = assay: Cytotoxicity against human T47D cells after 48 hrs by SRB assay; format: cell-based
Outline: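 NCI-60 five-dose screen. Cells grown in RPMI 1640 with 5% FBS and 2 mM L-glutamine and pre-incubated 24 h; a time-zero plate is TCA-fixed. Drug added at 0.01, 0.1, 1, 10 and 100 µM (DMSO stock) for 48 h at 37 °C, 5% CO2. Fixed with cold TCA (10% final for adherent, 16% for suspension cells), stained with 0.4% SRB, A515. GI50, TGI and LC50 taken from dose-response curves.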

SK-MEL-5 = assay: Cytotoxicity against human SK-MEL-5 cells after 48 hrs by SRB assay; format: cell-based; details: sk-mel-5, 48 h
Outline: (§3)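 NCI-60 five-dose screen in RPMI 1640 with 5% FBS and 2 mM L-glutamine; 5000–40,000 cells/well, 24 h pre-incubation. DMSO stocks diluted to 0.01, 0.1, 1, 10 and 100 μM final; 48 h at 37 °C, 5% CO2. Fixed with TCA (10% final adherent, 16% suspension), stained with 0.4% SRB, A515. GI50, TGI and LC50 taken from time-zero, control and test absorbances.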

MDA-MB-231 = assay: Growth inhibition of human MDA-MB-231 cells after 48 hrs by SRB assay; format: functional; details: MDA-MB-231, 48 h; outline: as §1
LOX IMVI [3] = assay: Anticancer activity against human LOXIMVI cells assessed as cell growth promotion at 10^-5 M after 48 hrs by SRB assay relative to control; format: functional
UACC-62 = assay: Anticancer activity against human UACC62 cells assessed as cell growth promotion at 10^-5 M after 48 hrs by SRB assay relative to control; format: functional
HT-29 = assay: Anticancer activity against human HT-29 cells assessed as cell growth promotion at 10^-5 M after 48 hrs by SRB assay relative to control; format: functional
COLO 205 = assay: Anticancer activity against human COLO205 cells assessed as cell growth promotion at 10^-5 M after 48 hrs by SRB assay relative to control; format: functional
NCI/ADR-RES = assay: Cytotoxicity against human NCI/ADR-RES cells after 48 hrs by SRB assay; format: cell-based; outline: as §3
SW-620 = assay: Anticancer activity against human SW620 cells assessed as cell growth promotion at 10^-5 M after 48 hrs by SRB assay relative to control; format: functional
[4] = Anticancer activity against human […] cells assessed as cell growth promotion at 10^-5 M after 48 hrs by SRB assay relative to control; format: functional
NCI-H322M = assay: Anticancer activity against human NCI-H322M cells assessed as cell growth promotion at 10^-5 M after 48 hrs by SRB assay relative to control; format: functional
ACHN = assay: Anticancer activity against human ACHN cells assessed as cell growth promotion at 10^-5 M after 48 hrs by SRB assay relative to control; format: functional
M14 = assay: Anticancer activity against human M14 cells assessed as cell growth promotion at 10^-5 M after 48 hrs by SRB assay relative to control; format: functional
NCI-H23 = assay: Anticancer activity against human NCI-H23 cells assessed as cell growth promotion at 10^-5 M after 48 hrs by SRB assay relative to control; format: functional
NCI-H522 = assay: Anticancer activity against human NCI-H522 cells assessed as cell growth promotion at 10^-5 M after 48 hrs by SRB assay relative to control; format: functional
SNB-75 [5] = assay: Growth inhibition of human SNB75 cells after 48 hrs by SRB assay; format: functional; details: SNB-75, 48 h; outline: as §2
SNB-75 [6] = assay: Anticancer activity against human SNB75 cells assessed as cell growth promotion at 10^-5 M after 48 hrs by SRB assay relative to control; format: functional
HOP-62 = assay: Anticancer activity against human HOP62 cells assessed as cell growth promotion at 10^-5 M after 48 hrs by SRB assay relative to control; format: functional
HL-60(TB) = assay: Anticancer activity against human HL-60(TB) cells assessed as cell growth promotion at 10^-5 M after 48 hrs by SRB assay relative to control; format: functional
Outline: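 NCI-60 single-dose screen: compound at 10^-5 M, 48 h at 37 °C, 5% CO2; cells grown in RPMI 1640 with 5% FBS and 2 mM L-glutamine, pre-incubated 24 h before dosing. Adherent cells fixed with cold TCA; endpoint is sulforhodamine B protein staining. Percent growth of treated cells is reported relative to untreated control.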

BT-549 = assay: Anticancer activity against human BT549 cells assessed as cell growth promotion at 10^-5 M after 48 hrs by SRB assay relative to control; format: functional
MDA-MB-435 = assay: Growth inhibition of human MDA-MB-435 cells after 48 hrs by SRB assay; format: functional; details: MDA-MB-435, 48 h; outline: as §1
SK-MEL-2 [7] = assay: Anticancer activity against human SK-MEL-2 cells assessed as cell growth promotion at 10^-5 M after 48 hrs by SRB assay relative to control; format: functional
PC-3 = assay: Cytotoxicity against human PC3 cells after 48 hrs by SRB assay; format: cell-based; details: pc-3, 48 h; outline: as §3
IGROV-1 = assay: Anticancer activity against human IGROV1 cells assessed as cell growth promotion at 10^-5 M after 48 hrs by SRB assay relative to control; format: functional

| SMILES | Activity (U-251) | Activity (OVCAR-4) | Activity (LOX IMVI [3]) | Activity (UACC-62) | Activity (HT-29) | Activity (COLO 205) | Activity (SW-620) | Activity [4] | Activity (NCI-H322M) | Activity (ACHN) | Activity (M14) | Activity (NCI-H23) | Activity (NCI-H522) | Activity (SNB-75 [6]) | Activity (HOP-62) | Activity (HL-60(TB)) | Activity (BT-549) | Activity (SK-MEL-2 [7]) | Activity (IGROV-1) | also measured |
| --- | --- | --- | --- | --- | --- | --- | --- | --- | --- | --- | --- | --- | --- | --- | --- | --- | --- | --- | --- | --- |
| O=c1c2ccccc2nc(-c2ccco2)n1/N=C/c1ccccc1Cl | 37.22% | 4.38% | 34.24% | 62.82% | 52.78% | 32.76% | 34.38% | 92.65% | 36.23% | 23.89% | 87.98% | 64.87% | 10.38% | 32.38% | -34.84% | 89.12% | 13.63% | 67.89% | 71.23% | GI50 (HCT-15): 5.73 µM; TGI (HCT-15): > 100 µM; GI50 (LOX IMVI [1]): 4.54 µM; TGI (LOX IMVI [1]): > 100 µM; GI50 (SK-MEL-2 [2]): 6.86 µM; TGI (SK-MEL-2 [2]): > 100 µM; LC50 (T47D): > 100 µM; LC50 (SK-MEL-5): > 100 µM; GI50 (MDA-MB-231): 3.13 µM; TGI (MDA-MB-231): 7.84 µM; LC50 (NCI/ADR-RES): 52.7 µM; GI50 (SNB-75 [5]): 4.1 µM; TGI (SNB-75 [5]): 7.51 µM; GI50 (MDA-MB-435): 8.23 µM; TGI (MDA-MB-435): 17 µM; LC50 (PC-3): > 100 µM |
| O=C(Nc1ccccc1C(=O)Nc1ccc(/C=C/c2ccc(O)cc2)cc1)c1ccccc1 | 103% | 82.05% | 69.03% | 40.16% | 97.64% | 101% | 101% | 53.22% | 71.88% | 58.96% | 81.74% | 91.38% | 69.87% | 99.47% | 95.55% | 50.34% | 65.95% | 99.47% | 85.6% | – |
| O=C(Nc1ccccc1C(=O)Nc1ccc(/C=C/c2ccc(Cl)cc2)cc1)c1ccccc1 | 60.68% | 85.63% | 74.93% | 79.67% | 89.94% | 124% | 99.16% | 56.24% | 89.27% | 82.68% | 78.5% | 73.51% | 70.95% | 84.55% | 105% | 94.11% | 76.41% | 90.64% | 89.85% | – |
| O=C(Nc1ccccc1C(=O)Nc1ccc(/C=C/c2ccc(Cl)cc2)cc1)c1ccco1 | 107% | 101% | 94.63% | 101% | 103% | 128% | 106% | 120% | 110% | 100% | 107% | 95.98% | 114% | 71.39% | 104% | 96.67% | 127% | 136% | 117% | – |
